Here are results for six molecules from ChEMBL document CHEMBL1122671, “Anticonvulsant activity of some 4-aminobenzamides” (J Med Chem, 1984).

Series [1] relates to Mus musculus. The experiment in a line: Anticonvulsant activity against scMet (subcutaneous metrazole) induced seizure in mice at 4 hr; - = No activity at 600 mg/kg. The format is functional, organism-based. The arrangement: dose 600 mg/kg. The procedure, abridged:
(§1)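 Male Carworth Farms number-one mice dosed ip (30% PEG 400) at 30, 100, 300 and in some cases 600 mg/kg. Pentylenetetrazole 85 mg/kg given sc as a 0.5% solution in the posterior midline, at 30 min or 4 h. Protection means no clonic spasm of at least 5 s within 30 min. Scored by the lowest protective dose.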

Series [2] is described as follows: Protective index (PI) which is defined as the ratio of TD50 to the ED50 (MES). The format is functional. The essentials: (§2)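 Both values come from ip dosing in 30% PEG 400 to male Carworth Farms number-one mice and were derived by the graphical method.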
The species entered for series [3] is Mus musculus. The experiment in a line: (§3) Evaluation of neurologic deficit by rotarod procedure in mice. The series is classed as functional. The procedure, abridged: (§4)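 Male Carworth Farms number-one mice were dosed ip (30% PEG 400 vehicle) and placed on a 1-in. knurled plastic rod rotating at 6 rpm. Neurotoxicity meant failure to stay on the rod for 1 min. TD50 was determined graphically.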

A short description of series [4]: Protective index (PI) which is defined as the ratio of TD50 to the ED50 (ScMet). The series is classed as functional. The essentials:
as §2

In series [5] the test system is Mus musculus. The experiment in a line: Evaluated for toxicity by using rotarod test at in mice 30 min; +++ = Activity at 100 mg/kg,*- Loss of righting reflex at less than 600 mg/kg. The series is classed as organism-based. The conditions noted are these: in vivo, 0.5 h. The essentials: (§5)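 Neurotoxicity in male Carworth Farms number-one mice dosed ip in 30% PEG 400 at 30, 100, 300 and sometimes 600 mg/kg, tested 30 min or 4 h later. Mice placed on a 1-in. knurled rod rotating at 6 rpm; toxicity means failure to stay on the rod for 1 min. Scored by the lowest toxic dose; footnotes record loss of righting reflex or lethality.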

Series [6] concerns Mus musculus. The experiment in a line: Evaluated for toxicity by using rotarod test in mice at 4 hr; ++ = Activity at 300 mg/kg. The series is classed as organism-based. The conditions noted are these: in vivo. The arrangement: dose 300 mg/kg. The essentials: as §5
Series [7] relates to Mus musculus. The series is described as follows: Anticonvulsant activity against MES (maximal electroshock) induced seizure in mice at 4 hr; ++ = Activity at 300 mg/kg. The arrangement: dose 300 mg/kg. The format is functional, organism-based. The essentials: (§6)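 Male Carworth Farms number-one mice received the compound ip in 30% polyethylene glycol 400. Doses were 30, 100 and 300 mg/kg, with 600 mg/kg in some cases. Maximal electroshock seizure protection was scored at 30 min and 4 h after dosing. Activity is coded by the lowest effective dose.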

Series [8] concerns Mus musculus. The experiment in a line: Anticonvulsant activity against scMet (subcutaneous metrazole) induced seizure in mice at 30 min; +++ = Activity at 100 mg/kg. The series is classed as functional, organism-based. The arrangement: dose 100 mg/kg.
Series [9] relates to Mus musculus. The series is described as follows: Anticonvulsant activity against MES (maximal electroshock) induced seizure in mice at 30 min; +++ = Activity at 100 mg/kg. The series is classed as functional, organism-based. The arrangement: dose 100 mg/kg. The procedure, abridged: as §6
Series [10] concerns Mus musculus. The series is described as follows: Evaluated for toxicity by using rotarod test in mice at 4 hr; + indicates activity at 600 mg/kg. The format is organism-based. The arrangement: dose 600 mg/kg. The conditions noted are these: in vivo. The essentials: as §5
In series [11] the test system is Mus musculus. The series is described as follows: Evaluated for toxicity by using rotarod test at in mice 30 min; ++ indicates activity at 300 mg/kg. The format is organism-based. The arrangement: dose 300 mg/kg. The conditions noted are these: in vivo, 0.5 h. The essentials:
as §5

Series [12] has as its system Mus musculus. The experiment in a line: Anticonvulsant activity against scMet (subcutaneous metrazole) induced seizure in mice at 4 hr; - indicates no activity at 600 mg/kg. The format is functional, organism-based. The arrangement: dose 600 mg/kg. The procedure, abridged: as §1
The test system of series [13] is Mus musculus. The experiment in a line: Anticonvulsant activity against MES (maximal electroshock) induced seizure in mice at 4 hr; +++ = Activity at 100 mg/kg. The series is classed as functional, organism-based. The arrangement: dose 100 mg/kg. The procedure, abridged:
as §6

Series [14] can be described thus: Evaluation of neurologic deficit by rotarod procedure in mice. The format is ADME, organism-based. To be noted: mouse, in vivo. The procedure, abridged:
as §4

For series [15], the system named is Mus musculus. The series is described as follows: Anticonvulsant activity against scMet (subcutaneous metrazole) induced seizure in mice at 4 hr; f = No activity at 100 mg/kg. The series is classed as functional, organism-based. The arrangement: dose 100 mg/kg.
Series [16] relates to Mus musculus. The experiment in a line: Evaluated for toxicity by using rotarod test in mice at 4 hr; f = No activity at 100 mg/kg. The arrangement: dose 100 mg/kg. The series is classed as organism-based. To be noted: in vivo. The essentials:
as §5

Series [17] relates to Mus musculus. The series is described as follows: Anticonvulsant activity against scMet (subcutaneous metrazole) induced seizure in mice at 30 min; f = No activity at 100 mg/kg. The arrangement: dose 100 mg/kg. The format is functional, organism-based.
For series [18], the system named is Mus musculus. The series is described as follows: Evaluated for toxicity by using rotarod test at in mice 30 min; +++ = activity at 100 mg/kg *-LD50 less than 300 mg/kg. The series is classed as organism-based. To be noted: in vivo, 0.5 h. The procedure, abridged:
as §5

Series [19] concerns Mus musculus. The experiment in a line: Anticonvulsant activity against MES (maximal electroshock) induced seizure in mice at 30 min; +++ = activity at 100 mg/kg. The format is functional, organism-based. The arrangement: dose 100 mg/kg. The essentials: as §6
Series [20] relates to Mus musculus. The series is described as follows: Anticonvulsant activity against MES (maximal electroshock) induced seizure in mice at 4 hr; f = No activity at 100 mg/kg. The format is functional, organism-based. The arrangement: dose 100 mg/kg. The procedure, abridged: as §6
Series [21] deals with Mus musculus. The experiment in a line: Anticonvulsant activity against scMet (subcutaneous metrazole) induced seizure in mice at 30 min; +++ indicates activity at 100 mg/kg. The format is functional, organism-based. The arrangement: dose 100 mg/kg.
The subject of series [22] is Mus musculus. The experiment in a line: Anticonvulsant activity against MES (maximal electroshock) induced seizure in mice at 4 hr; +++ indicates activity at 100 mg/kg. The format is functional, organism-based. The arrangement: dose 100 mg/kg. The procedure, abridged:
as §6

Series [23] relates to Mus musculus. The series is described as follows: Anticonvulsant activity against scMet (subcutaneous metrazole) induced seizure in mice at 4 hr; ++ indicates activity at 300 mg/kg. The format is functional, organism-based. The arrangement: dose 300 mg/kg.
Series [24] relates to Mus musculus. The experiment in a line: Evaluated for toxicity by using rotarod test in mice at 4 hr; ++ indicates activity at 300 mg/kg. To be noted: in vivo. The arrangement: dose 300 mg/kg. The series is classed as organism-based. The procedure, abridged: as §5
Series [25] can be described thus: as §3. To be noted: mouse, in vivo. The series is classed as ADME, organism-based. The essentials: as §4
Series [26] concerns Mus musculus. The series is described as follows: Evaluated for toxicity by using rotarod test in mice at 4 hr; f = No activity at 100 mg/kg. The format is organism-based. The arrangement: dose 100 mg/kg. The conditions noted are these: in vivo. The essentials:
as §5

Series [27] has as its system Mus musculus. The experiment in a line: Evaluated for toxicity by using rotarod test at in mice 30 min; +++ = Indicates activity at 100 mg/kg. The series is classed as organism-based. The arrangement: dose 100 mg/kg. The conditions noted are these: in vivo, 0.5 h. The procedure, abridged:
as §5

For series [28], the system named is Mus musculus. The series is described as follows: Anticonvulsant activity against MES (maximal electroshock) induced seizure in mice at 4 hr; f = No activity at 100 mg/kg. The format is functional, organism-based. The arrangement: dose 100 mg/kg. The essentials: as §6
For series [29], the system named is Mus musculus. The series is described as follows: Anticonvulsant activity against scMet (subcutaneous metrazole) induced seizure in mice at 30 min; +++ = Indicates activity at 100 mg/kg. The series is classed as functional, organism-based. The arrangement: dose 100 mg/kg.
The subject of series [30] is Mus musculus. The experiment in a line: Anticonvulsant activity against scMet (subcutaneous metrazole) induced seizure in mice at 4 hr; f = No activity at 100 mg/kg. The format is functional, organism-based. The arrangement: dose 100 mg/kg.

As for `Nc1ccc(C(=O)Nc2ccccc2)cc1`, the figures for the Activity entry in [1], in [7] and in series [8] were “Not toxic”, “Activity at 100 mg/kg” and “Activity at 100 mg/kg”, respectively. Further, the PI is 2.2 in [2] and 1.9 in series [4]. In addition, the TD50 in [3] came out at 111 mg/kg. Besides, the Toxicity result in series [5] and in [6] was “Activity at 100 mg/kg,*- Loss of righting reflex at < 600 mg/kg” each time.

For the molecule `Nc1ccc(C(=O)NC2CCCCC2)cc1`, the Activity entry in [9] is “Activity at 100 mg/kg”; in [12] it was “Not toxic”; in series [13], “Activity at 100 mg/kg”; in series [8], “Activity at 100 mg/kg”. The Toxicity result in series [10] and in series [11] was “activity at 300 mg/kg” in each case. Besides, the PI in [2] was found to be 2.8; in series [4], 1.5. This molecule showed a TD50 in [14] of 189 mg/kg.

In the case of `CCCCCCNC(=O)c1ccc(N)cc1`, the Activity entry in series [15] was “No activity”; in series [17], “No activity”; in series [19], “activity at 100 mg/kg”; in [20] it was “No activity”. Further, the Toxicity result is listed as “No activity” in series [16] and “activity at 100 mg/kg *-LD50 < 300 mg/kg” in [18].

For `CC(NC(=O)c1ccc(N)cc1)c1ccccc1` (stereo unspecified), the Activity result in [21], in series [22] and in [23] was “activity at 100 mg/kg” in each case. Further, the Toxicity result in series [11] and in [24] was “activity at 300 mg/kg” each time. For the same molecule, the results for the PI in [2] and in series [4] were 9.5 and 4.1, respectively. The molecule also yielded a TD50 in series [3] of 171 mg/kg.

In series [3], `CCC1(c2ccccc2)C(=O)NC(=O)NC1=O` [PHENOBARBITAL] displayed a TD50 of 69 mg/kg.

Take `CCCCCNC(=O)c1ccc(N)cc1`: the TD50 in series [25] was 68.5 mg/kg. Further, the Toxicity entry in [26] is “No activity”; in series [27] it was “activity at 100 mg/kg”. For the same molecule, the Activity result in series [28] was “No activity”; in [9], “Activity at 100 mg/kg”; in [29], “Activity at 100 mg/kg”; in series [30] it was “No activity”. Also, the PI in series [2] turned out to be 1.6; in [4], 1.2.
